Results on seven molecules are retold here after paper PMC8792322 (European journal of medicinal chemistry, 2021).

Data set [1] concerns PI3Kα, PI3Kβ, PI3Kγ, PI3Kδ. In words: PI3K isoform inhibition, statements spanning several isoforms. It counts as biochemical, human. The conditions noted are these: compared to 6b. The method, boiled down:
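Purified human PI3Kα, β, γ and δ enzymes tested in a fluorescence-based Adapta TR-FRET lipid kinase assay, run as a contract service. Inhibitor range 0.1 nM – 10 μM. Data are the average of three experiments, each in duplicate, as mean ± SEM.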

The target in data set [2] is PI3Kβ (Homo sapiens, UniProt P42338). In words: PI3Kβ lipid kinase inhibition, Adapta TR-FRET assay. It counts as biochemical. The settings on record: in comparison to ZSTK474.
PI3Kβ, sequence (P42338 whole entry): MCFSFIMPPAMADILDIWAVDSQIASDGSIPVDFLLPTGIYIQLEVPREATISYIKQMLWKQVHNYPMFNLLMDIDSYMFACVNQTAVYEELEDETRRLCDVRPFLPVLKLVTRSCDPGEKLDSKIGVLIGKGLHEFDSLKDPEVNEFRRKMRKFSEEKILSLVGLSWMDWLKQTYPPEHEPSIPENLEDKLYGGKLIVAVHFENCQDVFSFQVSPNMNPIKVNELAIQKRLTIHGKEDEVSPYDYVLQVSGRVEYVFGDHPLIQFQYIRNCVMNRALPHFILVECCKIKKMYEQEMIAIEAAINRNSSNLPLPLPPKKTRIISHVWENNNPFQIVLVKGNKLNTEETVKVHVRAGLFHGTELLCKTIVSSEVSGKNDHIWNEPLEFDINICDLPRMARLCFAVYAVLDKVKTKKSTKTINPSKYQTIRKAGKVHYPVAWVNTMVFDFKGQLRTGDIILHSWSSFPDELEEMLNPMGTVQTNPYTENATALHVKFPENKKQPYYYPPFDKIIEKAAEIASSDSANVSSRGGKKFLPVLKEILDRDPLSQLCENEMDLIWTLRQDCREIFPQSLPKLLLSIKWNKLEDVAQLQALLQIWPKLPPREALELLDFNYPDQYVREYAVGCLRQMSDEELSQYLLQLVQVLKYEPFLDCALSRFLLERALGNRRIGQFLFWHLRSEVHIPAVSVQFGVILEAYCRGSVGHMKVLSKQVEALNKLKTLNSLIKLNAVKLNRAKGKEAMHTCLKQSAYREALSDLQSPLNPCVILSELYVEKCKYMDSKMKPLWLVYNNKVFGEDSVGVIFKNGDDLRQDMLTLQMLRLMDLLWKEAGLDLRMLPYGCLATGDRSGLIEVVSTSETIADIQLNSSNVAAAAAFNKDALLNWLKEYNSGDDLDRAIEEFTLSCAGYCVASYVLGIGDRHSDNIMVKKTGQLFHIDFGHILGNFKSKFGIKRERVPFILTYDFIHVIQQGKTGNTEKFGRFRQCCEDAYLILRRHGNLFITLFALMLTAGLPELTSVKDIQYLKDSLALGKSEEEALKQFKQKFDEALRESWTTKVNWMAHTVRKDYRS
PI3Kβ, sequence (P27986 whole entry partner): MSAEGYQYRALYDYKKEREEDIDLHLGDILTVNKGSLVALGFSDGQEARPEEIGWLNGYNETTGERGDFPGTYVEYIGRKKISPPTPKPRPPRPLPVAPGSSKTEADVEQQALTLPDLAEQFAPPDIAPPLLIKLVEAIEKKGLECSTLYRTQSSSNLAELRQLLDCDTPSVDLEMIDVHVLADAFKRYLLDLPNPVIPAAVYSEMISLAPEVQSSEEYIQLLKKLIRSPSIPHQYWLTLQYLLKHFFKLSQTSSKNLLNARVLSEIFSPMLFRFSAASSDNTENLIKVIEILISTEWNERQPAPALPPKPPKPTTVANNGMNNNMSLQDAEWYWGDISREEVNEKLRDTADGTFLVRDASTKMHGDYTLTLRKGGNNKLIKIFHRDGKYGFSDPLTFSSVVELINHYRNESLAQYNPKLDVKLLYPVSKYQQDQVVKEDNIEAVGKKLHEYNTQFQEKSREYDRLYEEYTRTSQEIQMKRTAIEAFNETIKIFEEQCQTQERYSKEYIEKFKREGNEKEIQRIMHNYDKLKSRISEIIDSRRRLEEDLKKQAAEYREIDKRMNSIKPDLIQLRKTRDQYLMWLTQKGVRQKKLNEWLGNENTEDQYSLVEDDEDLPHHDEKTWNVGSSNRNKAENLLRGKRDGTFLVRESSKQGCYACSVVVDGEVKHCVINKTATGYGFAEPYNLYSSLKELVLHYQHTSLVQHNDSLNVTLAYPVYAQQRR
For data set [3], the system named is PI3Kα, PI3Kβ, PI3Kγ, PI3Kδ. The settings on record: compared to ZSTK474; cited from earlier work.
Data set [4] deals with phosphorylation of ERK1/2 (T202/Y204). Description: Western blot quantification of pERK1/2 in tumor-derived cell lines. It counts as cell-based. The settings on record: Homo sapiens, 0.5 h, read-out: inhibition of pERK phosphorylation. The method, boiled down:
(§1)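 A375 and D54 cells (DMEM, 10% FBS) and SET-2 cells (RPMI, 20% FBS) treated 30 min with 10 μM test compound. PDGF 50 ng/ml added for A375 and D54 only. Cells lysed 20 min on ice in RIPA with protease/phosphatase inhibitors, then SDS-PAGE/PVDF blots probed for pAKT S473, pERK1/2 T202/Y204, total AKT and total ERK1/2, with chemiluminescent detection. Background-subtracted phospho densities normalised to total protein, relative to control. Three experiments; mean ± SEM.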

Data set [5] concerns phosphorylated ERK1/2 and AKT in spleens of JAK2V617F MF mice. Description: pAKT and pERK1/2 in spleens of treated MF mice. It counts as in vivo, mouse. The settings on record: 325 mg/kg daily p.o., 5 days, vs vehicle. In short, it runs like this: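 JAK2V617F myelofibrosis mice received test compound orally for 5 days, and spleens were taken after sacrifice. For blots, tissue was homogenised in RIPA and 30 μg protein (by BCA) run by SDS-PAGE. Blots were probed for pERK1/2 and pAKT with β-actin as loading control, 2 animals per group. Flow cytometry: isolated cells stained intracellularly with APC anti-pERK1/2 (pT202/pY204) and anti-pAKT (pS473); mean fluorescence intensity reported.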

Data set [6] deals with JAK2V617F MF mouse model. Description: Therapy study in JAK2V617F myelofibrosis mouse model. It counts as in vivo. The settings on record: 325 mg/kg daily p.o., 4 days. The method, boiled down: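 JAK2V617F fl/− × Mx1-Cre donor bone marrow mixed with WT C57BL/6 marrow (1:9, WT:mutant). Five million cells transplanted into lethally irradiated C57BL/6 females, with polyI:C given twice 2 weeks after transplant. Spleen volume by 7T MRI (2D multi-slice FLASH, TR/TE 600/8 ms, 40 slices of 0.4 mm) at days 0 and 4, summing pixel areas × slice thickness. Spleens weighed after 5 days of treatment. n=5 vehicle, n=4 treated; mean ± s.d.; Welch's t-test.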

Data set [7] can be described thus: In vivo tissue levels and metabolic profile by LC-MS/MS. The conditions noted are these: mice, oral 325 mg/kg, approximately 4 h. Further details: species or system mouse. The method, boiled down:
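Mice (n=4 per compound) dosed orally at 325 mg/kg; blood, spleen and bone marrow taken about 4 h later. Tissue extracted by shaking or bead homogenisation and spun at 10,000 × g. Analysed by C18 UPLC (0.1% formic acid water/acetonitrile, 0.6 mL/min) with MRM LC-MS/MS. Internal-standard calibration used 1/X weighting over 0.02–160 ng/mL. Synthesized metabolite standards confirmed identities; levels given as ng/g.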

Data set [8] has as its system A375 melanoma, D54 glioblastoma and SET-2 leukemia tumor cell lines. Description: CellTiter-Fluor cell viability assay. The conditions noted are these: Homo sapiens, 72 h, read-out: anti-proliferative activity IC50. It is filed as cell-based. In short, it runs like this: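 Human A375, D54 (DMEM or RPMI, 10% FBS) and SET-2 (20% FBS) cells at 37 °C, 5% CO2; 500–1,000 cells/well seeded and left 24 h, then test compound added at 0.1–20 μM final for 72 h. Read by CellTiter-Fluor fluorescence, with a reference PI3K inhibitor as positive control. Three experiments in duplicate wells; IC50 from curve fit, mean ± SEM.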

Data set [9] deals with phosphorylation of AKT (S473). Description: Western blot quantification of pAKT in tumor-derived cell lines. It is filed as cell-based. The settings on record: Homo sapiens, 0.5 h, read-out: inhibition of pAKT phosphorylation. The method, boiled down:
as §1

Data set [10] concerns the target PI3Kδ (Homo sapiens, UniProt O00329). Description: PI3Kδ lipid kinase inhibition, Adapta TR-FRET assay. It counts as biochemical. The settings on record: in comparison to ZSTK474. A general note: TR-FRET usually uses a lanthanide donor and a delayed reading to cut background.
For data set [11], the target named is PI3Kγ (Homo sapiens, UniProt P48736). In words: PI3Kγ lipid kinase inhibition, Adapta TR-FRET assay. It counts as biochemical. The settings on record: in comparison to ZSTK474.
PI3Kγ, sequence (P48736 whole entry): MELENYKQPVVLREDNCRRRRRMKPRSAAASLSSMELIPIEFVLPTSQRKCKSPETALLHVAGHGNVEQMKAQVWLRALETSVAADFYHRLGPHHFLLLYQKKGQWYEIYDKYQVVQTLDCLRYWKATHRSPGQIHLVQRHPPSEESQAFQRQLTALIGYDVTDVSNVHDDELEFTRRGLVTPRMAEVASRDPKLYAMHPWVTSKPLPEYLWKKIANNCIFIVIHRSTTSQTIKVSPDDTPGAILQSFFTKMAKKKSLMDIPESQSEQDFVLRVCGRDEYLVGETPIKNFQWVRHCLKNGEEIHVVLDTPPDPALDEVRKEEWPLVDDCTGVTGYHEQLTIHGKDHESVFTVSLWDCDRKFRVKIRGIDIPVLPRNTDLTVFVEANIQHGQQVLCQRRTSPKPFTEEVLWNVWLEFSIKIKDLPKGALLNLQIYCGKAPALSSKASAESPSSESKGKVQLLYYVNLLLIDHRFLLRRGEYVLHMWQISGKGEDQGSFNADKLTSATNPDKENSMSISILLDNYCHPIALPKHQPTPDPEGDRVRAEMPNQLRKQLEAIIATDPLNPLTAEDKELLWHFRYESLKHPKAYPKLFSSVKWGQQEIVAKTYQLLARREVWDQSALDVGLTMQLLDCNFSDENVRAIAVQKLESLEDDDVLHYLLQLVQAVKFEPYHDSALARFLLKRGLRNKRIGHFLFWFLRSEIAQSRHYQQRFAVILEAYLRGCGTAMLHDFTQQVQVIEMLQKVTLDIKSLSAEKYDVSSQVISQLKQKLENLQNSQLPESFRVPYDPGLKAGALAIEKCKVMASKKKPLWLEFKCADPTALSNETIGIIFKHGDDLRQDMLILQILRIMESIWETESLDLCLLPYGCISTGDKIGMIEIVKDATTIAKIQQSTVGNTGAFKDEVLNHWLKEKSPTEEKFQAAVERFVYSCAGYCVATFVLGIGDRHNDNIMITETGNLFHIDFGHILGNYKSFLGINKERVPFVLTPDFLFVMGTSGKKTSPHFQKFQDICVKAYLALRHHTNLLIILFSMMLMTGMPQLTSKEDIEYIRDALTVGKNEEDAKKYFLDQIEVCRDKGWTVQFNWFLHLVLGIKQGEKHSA

PI3Kδ, sequence (O00329 whole entry): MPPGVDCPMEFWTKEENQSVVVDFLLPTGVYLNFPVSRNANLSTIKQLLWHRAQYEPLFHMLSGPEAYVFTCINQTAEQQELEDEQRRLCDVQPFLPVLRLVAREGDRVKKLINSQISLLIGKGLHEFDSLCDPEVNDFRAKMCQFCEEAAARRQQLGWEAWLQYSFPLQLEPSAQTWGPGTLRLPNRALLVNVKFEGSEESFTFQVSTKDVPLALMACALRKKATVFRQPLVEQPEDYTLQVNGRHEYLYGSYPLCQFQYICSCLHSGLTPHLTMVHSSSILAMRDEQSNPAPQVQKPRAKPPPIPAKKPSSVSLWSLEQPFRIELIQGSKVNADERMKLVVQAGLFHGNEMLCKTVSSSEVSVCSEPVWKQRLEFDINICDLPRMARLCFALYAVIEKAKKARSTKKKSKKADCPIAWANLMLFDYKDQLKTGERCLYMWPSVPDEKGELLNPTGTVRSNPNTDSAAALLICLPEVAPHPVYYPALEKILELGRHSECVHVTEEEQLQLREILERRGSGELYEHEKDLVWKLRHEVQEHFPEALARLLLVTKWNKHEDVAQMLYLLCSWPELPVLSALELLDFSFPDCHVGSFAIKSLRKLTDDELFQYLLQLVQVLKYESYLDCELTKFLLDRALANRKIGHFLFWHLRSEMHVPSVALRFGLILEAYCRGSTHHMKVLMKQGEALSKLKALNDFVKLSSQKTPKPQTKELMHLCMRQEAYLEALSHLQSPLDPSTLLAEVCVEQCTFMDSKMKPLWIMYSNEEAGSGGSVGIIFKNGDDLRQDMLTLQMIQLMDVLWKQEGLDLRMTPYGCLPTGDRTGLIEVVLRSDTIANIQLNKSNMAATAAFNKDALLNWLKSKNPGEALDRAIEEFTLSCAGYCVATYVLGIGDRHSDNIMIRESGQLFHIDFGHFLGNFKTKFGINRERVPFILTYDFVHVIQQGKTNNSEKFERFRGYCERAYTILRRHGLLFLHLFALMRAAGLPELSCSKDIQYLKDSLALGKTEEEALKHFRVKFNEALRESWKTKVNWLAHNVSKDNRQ
PI3Kδ, sequence (P27986 whole entry partner): as the sequence (P27986 whole entry partner) above

`COCCN(CCO)c1nc(N2CCOCC2)nc(-n2c(C(F)F)nc3ccccc32)n1` [Compound 6d, 2-((4-(2-(difluoromethyl)-1H-benzo[d]imidazol-1-yl)-6-morpholino-1,3,5-triazin-2-yl)(2-methoxyethyl)amino)ethan-1-ol]: the “fold lower potency towards PI3Kβ and PI3Kγ” value in data set [1] was 2 fold.

For `COCCNc1nc(N2CCOCC2)nc(-n2c(C(F)F)nc3ccccc32)n1` [Compound 6c, 4-(2-(difluoromethyl)-1H-benzo[d]imidazol-1-yl)-N-(2-methoxyethyl)-6-morpholino-1,3,5-triazin-2-amine], the “fold decrease in PI3Kβ inhibition” value in data set [2] is recorded as 14 fold.

On to `FC(F)c1nc2ccccc2n1-c1nc(N2CCNCC2)nc(N2CCOCC2)n1` [Compound 2a], for which, in [3], the “fold reduction in PI3Kα and PI3Kδ inhibition” value is reported as 36 fold; the “fold reduction in PI3Kβ and PI3Kγ inhibition” value is given as more than 70 fold.

As a reminder, the inhibition is the percentage by which the read-out fell short of the control. One may read the IC50 as the concentration that inhibits the measured activity by half. Consider `O=C(NOCCOCCOCCOCCNc1nc(N2CCOCC2)nc(-n2c(C(F)F)nc3ccccc32)n1)c1ccc(F)c(F)c1Nc1ccc(I)cc1F` [Compound 6r, N-(2-(2-(2-(2-((4-(2-(difluoromethyl)-1H-benzo[d]imidazol-1-yl)-6-morpholino-1,3,5-triazin-2-yl)amino)ethoxy)ethoxy)ethoxy)ethoxy)-3,4-difluoro-2-((2-fluoro-4-iodophenyl)amino)benzamide], for which the inhibition at 10 µM was 66 to 85% in [4] and 22 to 29% in [9]. Moreover, the “phosphorylated ERK1/2 and AKT levels in spleen” value in data set [5] was “significantly reduced”. In addition, the “spleen volume by MRI compared with vehicle” value in [6] is recorded as “significantly reduced”. Also, the “in vivo metabolites identified” value in data set [7] was “MV-187 (6a) and PD0316684 and MV4–6”. Besides, the IC50 in data set [8] is 10.7 to 17.3 µM.

With `OCCN(CCO)c1nc(N2CCOCC2)nc(-n2c(C(F)F)nc3ccccc32)n1` [Compound 6b, 2,2’-((4-(2-(difluoromethyl)-1H-benzo[d]imidazol-1-yl)-6-morpholino-1,3,5-triazin-2-yl)azanediyl)bis(ethan-1-ol)], the “fold decrease in PI3Kδ inhibition” value in data set [10] is listed as 2.5 fold. In addition, the “fold decrease in PI3Kβ inhibition” value in data set [2] amounted to 5 fold.

Regarding `O=C(NOCCOCCOCCOCCN(CCO)c1nc(N2CCOCC2)nc(-n2c(C(F)F)nc3ccccc32)n1)c1ccc(F)c(F)c1Nc1ccc(I)cc1F` [Compound 6s, N-((3-(4-(2-(difluoromethyl)-1H-benzo[d]imidazol-1-yl)-6-morpholino-1,3,5-triazin-2-yl)-1-hydroxy-6,9,12-trioxa-3-azatetradecan-14-yl)oxy)-3,4-difluoro-2-((2-fluoro-4-iodophenyl)amino)benzamide], the inhibition at 10 µM fell in the range of 87 to 96% in data set [4] and 55 to 71% in [9]. Further, the “phosphorylated ERK1/2 and AKT levels in spleen” value in data set [5] was “significantly reduced”. In addition, the “spleen volume by MRI compared with vehicle” value in data set [6] is “significantly reduced”. The “in vivo metabolites identified” value in data set [7] is “MV5–46 (6o), which is then further metabolized to MV5–32 (6b) and MV4–187 (6a)”. Moreover, the IC50 in data set [8] lay within 7 to 9.9 µM.

With `OCCNc1nc(N2CCOCC2)nc(-n2c(C(F)F)nc3ccccc32)n1` [Compound 6a, 2-((4-(2-(difluoromethyl)-1H-benzo[d]imidazol-1-yl)-6-morpholino-1,3,5-triazin-2-yl)amino)ethan-1-ol], in data set [10], the “fold decrease in PI3Kδ inhibition” value came to 2.5 fold. Also, the “fold lowered potency towards PI3Kγ” value in data set [11] worked out at 2.5 fold. Also, the “fold decrease in PI3Kβ inhibition” value in data set [2] was found to be 5 fold.
